# Only some compounds are listed: those with a hit (about 2.8% of all), similar ones and a draw of the others.
# SIRT5 inh: SIRT5 desuccinylase inhibitors, primary screen, biochemical, fluorescence imaging, single point, set 5; Purified SirT5, succinyl-peptide AMC, trypsin-coupled fluorescence; inhibition, % at 15 µM; 330,000 tested, 1.1% active; AID 652115, 2013; in the data active means inhibition above about 15%; inconclusive means no clear call, values can overlap the other calls
# DENV2 CPE: inhibitors of DENV2 cytopathic effect, primary screen, cell-based, plate reader, single concentration. 350,000 tested, 1.7% active. CPE inhibition, % at 9.99 µM. DENV2-infected cells, cytopathic effect rescue; in the data active means CPE inhibition above about 20%, passing the limit was not always enough; inconclusive means no clear call, values can overlap the other calls; tested in BHK-21 cells;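 further: 0% = median of neutral control wells and 100% = median of positive control wells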
# E-sel inducer: E-selectin induction in HUVECs, primary screen, imaging, HUVEC, immunofluorescence imaging, single point | P16581 | normalized: neutral wells 0, TNF-alpha wells 100 | activation, % at 7.58 µM | 260,000 tested, 0.37% active | AID 686992, 2013;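 active means mean E-selectin-positive cell signal at least 10% of the positive control, reached in at least 60% of replicates, without over 20% cell loss; inconclusive means no rule given, readout overlaps actives, possibly toxicity-flagged; inactive means the rest, including those meeting only one limit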
# Target sequence (P16581 whole entry, looked up): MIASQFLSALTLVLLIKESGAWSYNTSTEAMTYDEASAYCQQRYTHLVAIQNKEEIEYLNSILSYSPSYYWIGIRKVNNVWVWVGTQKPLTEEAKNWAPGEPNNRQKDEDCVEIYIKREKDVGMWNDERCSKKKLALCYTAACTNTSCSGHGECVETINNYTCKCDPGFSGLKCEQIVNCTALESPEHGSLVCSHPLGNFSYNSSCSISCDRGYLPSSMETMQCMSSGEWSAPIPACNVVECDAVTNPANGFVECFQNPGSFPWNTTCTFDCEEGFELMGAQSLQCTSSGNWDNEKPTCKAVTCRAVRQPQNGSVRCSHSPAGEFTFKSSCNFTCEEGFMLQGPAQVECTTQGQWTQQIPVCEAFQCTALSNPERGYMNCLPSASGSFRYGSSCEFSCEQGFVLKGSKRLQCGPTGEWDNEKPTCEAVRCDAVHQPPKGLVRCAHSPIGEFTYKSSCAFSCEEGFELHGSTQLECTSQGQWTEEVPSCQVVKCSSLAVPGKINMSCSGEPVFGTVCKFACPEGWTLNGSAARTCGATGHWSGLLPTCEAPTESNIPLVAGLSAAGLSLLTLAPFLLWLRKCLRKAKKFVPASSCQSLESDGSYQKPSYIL
#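 Read-out basis: % PE-positive cells; Test system: HUVEC primary endothelial cells; Technique: immunofluorescence imaging; Dosing: single-point compound dose.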
# Starred values were filed as active, the others as inactive; ? = inconclusive; . = no result shown; ! = not active in a repeat.
SMILES,SIRT5 inh,DENV2 CPE,E-sel inducer
CN1[C@@H]2Cn3c(cccc3=O)[C@H]1[C@@H](C(=O)NCC1CC1)[C@@H]2CO,2,-2,0
N#Cc1cccc(-c2ccc([C@H]3[C@H](CO)N4CCCCN(C(=O)Cc5ccccc5)C[C@@H]34)cc2)c1,-10,4,-1
CC(C)[C@H](NC(=O)N1C[C@H]2C[C@@H](C1)c1cccc(=O)n1C2)C(=O)Nc1ccccc1F,.,58*,.
O=[N+]([O-])c1ccc2c(c1)Cc1cc(O)ccc1-2,4,-13,2
COC(=O)[C@@H]1[C@@H](CO)[C@@H]2Cn3c(ccc(-c4ccccc4)c3=O)[C@H]1N2S(=O)(=O)c1ccccc1C,-14,0,0
O=C(Cc1ccccc1)N1CC2(C1)[C@@H](c1ccccc1)[C@@H](CO)N2Cc1cccc(F)c1,-4,18,0
Clc1ccc([C@H]2CC3CCC2N3)cn1 (some centres undefined),.,49*!,.
COc1ccccc1CNC(=O)CCC(=O)N1C[C@H]2C[C@@H](C1)c1cccc(=O)n1C2,-4,-1,.
O=C(Cc1cccnc1)N1CCCCN2[C@@H](CO)[C@H](c3ccc(C#CC4CC4)cc3)[C@@H]2C1,3,15,.
CN(C)CC1CSCCC1(O)c1ccc(C(F)(F)F)cc1 (centres undefined),-25,69*,.
COC(=O)[C@@H]1N[C@@H]2c3ccc(C4=CCCC4)c(=O)n3C[C@@H]2[C@H]1CO,-7,-16,0
CN1C2CCC1CC(OC(=O)c1ccc([N+](=O)[O-])cc1)C2 (centres undefined),.,66*,.
CCCCN1C(=N)C(CC)(CC)C(=O)NC1=O,-1,24*,.
CCc1ccc(NC(=O)CN2CC(c3ccccc3)CC2=O)cc1 (centres undefined),-3,-1,0
COC(=O)[C@H]1[C@H](CO)[C@H]2Cn3c(cccc3=O)[C@@H]1N2C(=O)C1CCCC1,9,-5,0
COc1ccc(C#Cc2ccc([C@@H]3[C@H]4CN(C(=O)Cc5ccncc5)CCCCN4[C@H]3CO)cc2)cc1,7,-2,0
CN1C2CCC1CC(OC(=O)c1cccc(O)c1)C2 (centres undefined),-2,29*,.
CC(C)CC#Cc1ccc([C@H]2[C@H](CO)N3CCCCN(C(=O)Cc4ccccn4)C[C@@H]23)cc1,.,.,0
CCCNC(=O)[C@H]1[C@H](CO)[C@H]2Cn3c(cccc3=O)[C@@H]1N2CCC,.,.,0
O=C(Cc1ccccc1)N1CCCCN2[C@@H](CO)[C@H](c3ccc(-c4ccccc4)cc3)[C@@H]2C1,3,4,-1
COC(=O)[C@H]1[C@H](CO)[C@H]2Cn3c(ccc(C4=CCCCC4)c3=O)[C@@H]1N2Cc1cccnc1,-17,-12,0
COc1ccc(C(=O)OC2C[C@H]3CC[C@@H](C2)N3O)cc1OC (some centres undefined),-1,1,1
O=C(O)[C@@H]1[C@@H](CO)[C@@H]2Cn3c(ccc(-c4ccccc4)c3=O)[C@H]1N2CC1CCCCC1,-3,-5,-2
O=C(O)[C@@H]1[C@@H](CO)[C@@H]2Cn3c(ccc(C4=CCCCC4)c3=O)[C@H]1N2C(=O)Cc1ccccn1,-17,-9,0
CCN(CC)c1ccc(/C=C/[N+](=O)[O-])cc1,1,-2,0
SMILES,SIRT5 inh,DENV2 CPE,E-sel inducer
CC=Cc1ccc2n(c1=O)C[C@@H]1[C@@H](CO)[C@H](C(=O)OC)[C@H]2N1CC1CCOCC1 (mixture of isomers),0,-1,-1
CN1CCN(c2cn[nH]c(=O)c2Cl)CC1,14,2,46*
Cc1sc2ccccc2c1CC1=NCCN1,-12,-1,0
CC=Cc1ccc2n(c1=O)C[C@H]1[C@H](CO)[C@@H](C(=O)OC)[C@@H]2N1CC1CCCC1 (mixture of isomers),2,?,0
Cc1ccccc1-c1ccc([C@@H]2[C@H](CO)N3CCCCN(C(=O)Cc4ccccn4)C[C@@H]23)cc1,-3,-4,2
O=C(CN1CC(c2ccccc2)CC1=O)Nc1ccccc1 (centres undefined),.,115*,.
COC(=O)[C@@H]1[C@@H](CO)[C@@H]2Cn3c(ccc(-c4ccncc4)c3=O)[C@H]1N2S(=O)(=O)c1ccccc1C,-66,-10,-1
CCC1(CC)C(=N)N(C)C(=O)NC1=O,0,.,.
O=[N+]([O-])c1cccc(O)c1,.,25*,.
CCCN1[C@@H]2Cn3c(ccc(-c4cccc(C(=O)N(C)C)c4)c3=O)[C@H]1[C@@H](C(=O)OC)[C@@H]2CO,0,2,0
COc1ccc(CNCC(=O)N2CCC3(CC2)OCCO3)cc1,1,-4,.
COc1ccc2c3c1OC1C(=O)CC[C@@]4(O)[C@@H](C2)N(CC2CC2)CC[C@]314 (some centres undefined),.,11,.
CCOc1cccc(N2C(=O)/C(=C/c3ccco3)C(=O)NC2=S)c1,36*,-2,.
O=C(CCC(=O)N1C[C@H]2C[C@@H](C1)c1cccc(=O)n1C2)NCc1ccc(F)cc1,.,81*,.
CN1CCN(c2ccc([N+](=O)[O-])cc2Cl)CC1,.,.,-2
CN1CCN(C(=O)COc2ccc(N(C)S(=O)(=O)c3ccc(F)cc3)cc2)CC1,23*,-2,.
c1ccc(CN2Cc3ccccc3-n3nncc3C2)nc1,0,0,3
CCc1ccc2nc(N3CCC(C(=O)N4CCC5(CC4)OCCO5)CC3)sc2c1,30*,-3,0
CN(N)N=Nc1nc2c([nH]1)c(=O)n(C)c(=O)n2C,.,0,58*
CC=Cc1ccc2n(c1=O)C[C@@H]1[C@@H](CO)[C@H](C(=O)OC)[C@H]2N1C(=O)CC (mixture of isomers),-7,4,0
CCN(CC)c1ccccc1,.,129*,.
O=C1CC[C@@]2(O)[C@H]3Cc4ccc(O)c5c4[C@@]2(CCN3CC2CC2)C1O5 (some centres undefined),.,28*!,.
O=C(O)[C@H]1[C@H](CO)[C@H]2Cn3c(ccc(-c4cccc(F)c4)c3=O)[C@@H]1N2CCc1ccccc1,1,-23,0
O=C(Cc1ccccc1)N1C[C@H]2[C@@H](c3ccccc31)[C@@H](CO)N2Cc1ccccc1,-2,12,-1
O=C(Cc1ccccn1)N1CCCCN2[C@H](CO)[C@H](c3ccc(-c4ccccc4F)cc3)[C@@H]2C1,-10,-7,-1
SMILES,SIRT5 inh,DENV2 CPE,E-sel inducer
CN1CCN(C(=O)COc2ccc(S(=O)(=O)N(C)Cc3ccccc3)cc2)CC1,0,1,.
CN1CC(C(=O)c2cccs2)C(c2ccc(Cl)cc2)C1 (centres undefined),0,-1,.
Nc1ccc(CC2=NCCN2)cc1,-2,38*,0
N#Cc1ccc(CN2Cc3ccccc3-n3nncc3C2)cc1,6,109*,.
Cc1cccc(NC(=O)[C@@H](NC(=O)N2C[C@H]3C[C@@H](C2)c2cccc(=O)n2C3)C(C)C)c1,-1,-6,.
CN1C2CCC1C(C(=O)O)C(OC(=O)c1ccccc1)C2 (centres undefined),.,12,.
CN1CC(C(=O)c2ccc(Cl)cc2)C(c2ccccc2)C1 (centres undefined),27*,14,.

# Screening data: PubChem BioAssay, Broad Institute
